Data as given in ChEMBL document CHEMBL3045579, “Herbicidal activity of cineole derivatives” (2010).
Activity calls are given as the source filed them.

Assays:
[1] = tested on: Radish; assay: Pre-emergence herbicidal activity against Raphanus sativus var.Long scarlet (radish) seeds assessed as root length at 0.1 mol/l at 25 degC after 72 hr by laboratory-based agar medium bioassay relative to control; assay type: functional
Method in brief: (§1)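 Solutions tested at 1 to 1 × 10^-4 mol L^-1. 10 seeds/dish, 5 randomized replicate dishes angled ~70°. Incubated 72 h at 25 °C in light. Solvent and no-solvent controls. Germination, root length and shoot length recorded.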

[2] = tested on: Radish; assay: Pre-emergence herbicidal activity against Raphanus sativus var.Long scarlet (radish) seeds assessed as shoot growth inhibition at 1 mol/l at 25 degC after 72 hr by laboratory-based agar medium bioassay; assay type: functional, organism-based; method in brief: as §1
[3] = tested on: Radish; assay: Pre-emergence herbicidal activity against Raphanus sativus var.Long scarlet (radish) seeds assessed as concentration required to suppress seed germination at 25 degC after 72 hr by laboratory-based agar medium bioassay; assay type: functional
[4] = tested on: Radish; assay: Pre-emergence herbicidal activity against Raphanus sativus var.Long scarlet (radish) seeds assessed as concentration required to suppress shoot growth at 25 degC after 72 hr by laboratory-based agar medium bioassay; assay type: functional
[5] = tested on: Radish; assay: Pre-emergence herbicidal activity against Raphanus sativus var.Long scarlet (radish) seeds assessed as concentration required to suppress root growth at 25 degC after 72 hr by laboratory-based agar medium bioassay; assay type: functional
[6] = tested on: Radish; assay: Pre-emergence herbicidal activity against Raphanus sativus var.Long scarlet (radish) seeds assessed as seed germination at 0.1 mol/l at 25 degC after 72 hr by laboratory-based agar medium bioassay relative to 1,8-Cineole; assay type: functional
Method in brief: (§2)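 Agar-plate assay as above: compound in organic solvent evaporated onto Ca/B water agar, 10 seeds × 5 dishes, 72 h at 25 °C in light. Germination, root length or shoot length at 0.1 mol L^-1 expressed relative to 1,8-cineole.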

[7] = tested on: Radish; assay: Pre-emergence herbicidal activity against Raphanus sativus var.Long scarlet (radish) seeds assessed as shoot length at 0.1 mol/l at 25 degC after 72 hr by laboratory-based agar medium bioassay relative to 1,8-Cineole; assay type: functional; method in brief: as §2
[8] = tested on: Radish; assay: Pre-emergence herbicidal activity against Raphanus sativus var.Long scarlet (radish) seeds assessed as root length at 0.1 mol/l at 25 degC after 72 hr by laboratory-based agar medium bioassay relative to 1,8-Cineole; assay type: functional; method in brief: as §2
[9] = tested on: Radish; assay: Pre-emergence herbicidal activity against Raphanus sativus var.Long scarlet (radish) seeds assessed as seed germination at 0.1 mol/l at 25 degC after 72 hr by laboratory-based agar medium bioassay relative to control; assay type: functional; method in brief: as §1
[10] = tested on: Radish; assay: Pre-emergence herbicidal activity against Raphanus sativus var.Long scarlet (radish) seeds assessed as shoot length at 0.1 mol/l at 25 degC after 72 hr by laboratory-based agar medium bioassay relative to control; assay type: functional; method in brief: as §1
[11] = tested on: Lolium rigidum; assay: Pre-emergence herbicidal activity against Lolium rigidum seeds assessed as seed germination at 0.1 mol/l at 25 degC after 72 hr by laboratory-based agar medium bioassay relative to 1,8-Cineole; assay type: functional; method in brief: as §2
[12] = tested on: Lolium rigidum; assay: Pre-emergence herbicidal activity against Lolium rigidum seeds assessed as shoot length at 0.1 mol/l at 25 degC after 72 hr by laboratory-based agar medium bioassay relative to 1,8-Cineole; assay type: functional; method in brief: as §2
[13] = tested on: Lolium rigidum; assay: Pre-emergence herbicidal activity against Lolium rigidum seeds assessed as shoot growth inhibition at 0.001 to 0.01 mol/l at 25 degC after 72 hr by laboratory-based agar medium bioassay; assay type: functional, organism-based; method in brief: as §1
[14] = tested on: Lolium rigidum; assay: Pre-emergence herbicidal activity against Lolium rigidum seeds assessed as concentration required to suppress shoot growth at 25 degC after 72 hr by laboratory-based agar medium bioassay; assay type: functional
[15] = tested on: Lolium rigidum; assay: Pre-emergence herbicidal activity against Lolium rigidum seeds assessed as concentration required to suppress seed germination at 25 degC after 72 hr by laboratory-based agar medium bioassay; assay type: functional
[16] = tested on: Lolium rigidum; assay: Pre-emergence herbicidal activity against Lolium rigidum seeds assessed as concentration required to suppress root growth at 25 degC after 72 hr by laboratory-based agar medium bioassay; assay type: functional
[17] = tested on: Lolium rigidum; assay: Pre-emergence herbicidal activity against Lolium rigidum seeds assessed as root length at 0.1 mol/l at 25 degC after 72 hr by laboratory-based agar medium bioassay relative to 1,8-Cineole; assay type: functional; method in brief: as §2
[18] = tested on: Lolium rigidum; assay: Pre-emergence herbicidal activity against Lolium rigidum seeds assessed as seed germination at 0.1 mol/l at 25 degC after 72 hr by laboratory-based agar medium bioassay relative to control; assay type: functional; method in brief: as §1
[19] = tested on: Lolium rigidum; assay: Pre-emergence herbicidal activity against Lolium rigidum seeds assessed as shoot length at 0.1 mol/l at 25 degC after 72 hr by laboratory-based agar medium bioassay relative to control; assay type: functional; method in brief: as §1
[20] = tested on: Lolium rigidum; assay: Pre-emergence herbicidal activity against Lolium rigidum seeds assessed as root length at 0.1 mol/l at 25 degC after 72 hr by laboratory-based agar medium bioassay relative to control; assay type: functional; method in brief: as §1
[21] = tested on: Radish; assay: Pre-emergence herbicidal activity against Raphanus sativus var.Long scarlet (radish) seeds assessed as shoot growth inhibition at 25 degC after 72 hr by laboratory-based agar medium bioassay; assay type: functional, organism-based; method in brief: as §1
[22] = tested on: Radish; assay: Pre-emergence herbicidal activity against Raphanus sativus var.Long scarlet (radish) seeds assessed as root growth inhibition at 25 degC after 72 hr by laboratory-based agar medium bioassay; assay type: functional, organism-based; method in brief: as §1
[23] = tested on: Radish; assay: Pre-emergence herbicidal activity against Raphanus sativus var.Long scarlet (radish) seeds assessed as seed germination inhibition at 1 mol/l at 25 degC after 72 hr by laboratory-based agar medium bioassay; assay type: functional, organism-based; method in brief: as §1
[24] = tested on: Lolium rigidum; assay: Pre-emergence herbicidal activity against Lolium rigidum seeds assessed as concentration required to suppress seed germination at 25 degC after 72 hr by filter paper bioassay; assay type: functional
Method in brief: (§3)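 Two seed-plate formats. Filter paper: sterile paper wetted with 1 mL aqueous solution containing 3.4 × 10^-4 g mL^-1 Tween 80, dish sealed and flat. 10 seeds/dish, 5 dishes per concentration. Incubated 72 h at 25 °C under light. Threshold taken by one-way ANOVA at P = 0.05.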

[25] = tested on: Lolium rigidum; assay: Pre-emergence herbicidal activity against Lolium rigidum seeds assessed as concentration required to suppress shoot growth at 25 degC after 72 hr by filter paper bioassay; assay type: functional; method in brief: as §3
[26] = tested on: Lolium rigidum; assay: Pre-emergence herbicidal activity against Lolium rigidum seeds assessed as concentration required to suppress root growth at 25 degC after 72 hr by filter paper bioassay; assay type: functional; method in brief: as §3
[27] = tested on: Radish; assay: Pre-emergence herbicidal activity against Raphanus sativus var.Long scarlet (radish) seeds assessed as concentration required to suppress seed germination at 25 degC after 72 hr by filter paper bioassay; assay type: functional; method in brief: as §3
[28] = tested on: Radish; assay: Pre-emergence herbicidal activity against Raphanus sativus var.Long scarlet (radish) seeds assessed as concentration required to suppress root growth at 25 degC after 72 hr by filter paper bioassay; assay type: functional; method in brief: as §3
[29] = tested on: Radish; assay: Pre-emergence herbicidal activity against Raphanus sativus var.Long scarlet (radish) seeds assessed as concentration required to suppress shoot growth at 25 degC after 72 hr by filter paper bioassay; assay type: functional; method in brief: as §3
[30] = tested on: Lolium rigidum; assay: Pre-emergence herbicidal activity against Lolium rigidum seeds assessed as shoot length at 0.1 mol/l at 25 degC after 72 hr by filter paper bioassay relative to control; assay type: functional
Method in brief: (§4)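 Seeds on sterile filter paper wetted with 1 mL aqueous solution containing 3.4 × 10^-4 g mL^-1 Tween 80. Eucalyptus oil tested at 0.0154 g mL^-1, giving about 0.1 mol L^-1 1,8-cineole. Dishes sealed and kept flat. 10 seeds/dish, 5 dishes. Incubated 72 h at 25 °C under 135–195 μE m^-2 s^-1 light. Germination, root length or shoot length compared with control.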

[31] = tested on: Lolium rigidum; assay: Pre-emergence herbicidal activity against Lolium rigidum seeds assessed as seed germination at 0.1 mol/l at 25 degC after 72 hr by filter paper bioassay relative to control; assay type: functional; method in brief: as §4
[32] = tested on: Lolium rigidum; assay: Pre-emergence herbicidal activity against Lolium rigidum seeds assessed as root length at 0.1 mol/l at 25 degC after 72 hr by filter paper bioassay relative to control; assay type: functional; method in brief: as §4
[33] = tested on: Radish; assay: Pre-emergence herbicidal activity against Raphanus sativus var.Long scarlet (radish) seeds assessed as seed germination at 0.1 mol/l at 25 degC after 72 hr by filter paper bioassay relative to control; assay type: functional; method in brief: as §4
[34] = tested on: Radish; assay: Pre-emergence herbicidal activity against Raphanus sativus var.Long scarlet (radish) seeds assessed as shoot length at 0.1 mol/l at 25 degC after 72 hr by filter paper bioassay relative to control; assay type: functional; method in brief: as §4
[35] = tested on: Radish; assay: Pre-emergence herbicidal activity against Raphanus sativus var.Long scarlet (radish) seeds assessed as root length at 0.1 mol/l at 25 degC after 72 hr by filter paper bioassay relative to control; assay type: functional; method in brief: as §4
[36] = tested on: Radish; assay: Pre-emergence herbicidal activity against Raphanus sativus var.Long scarlet (radish)seeds assessed as seed germination inhibition at 25 degC after 72 hr by laboratory-based agar medium bioassay; assay type: functional, organism-based; method in brief: as §1

Compound | Activity [1] | Activity [3] | Activity [4] | Activity [5] | Ratio [6] | Ratio [7] | Ratio [8] | Activity [9] | Activity [10] | Ratio [11] | Ratio [12] | Activity [14] | Activity [15] | Activity [16] | Ratio [17] | Activity [18] | Activity [19] | Activity [20] | further results
Cc1ccccc1CO[C@@H]1C[C@@]2(C(C)C)CCC1(C)O2 [CINMETHYLIN] | 36.5% | 1 mol/L | 0.01 mol/L | 0.0001 mol/L | 0.4 | 1 | 0.8 | 85.7% | 62.5% |  |  |  |  |  |  |  |  |  | Activity [2]: inactive
CC12CCC(C(=O)C1)C(C)(C)O2 (racemic) [3-oxo-1,8-cineole] | 20.5% | 0.01 mol/L | 0.01 mol/L | 0.01 mol/L | 3.4 | 2.2 | 1.8 | 10% | 29.3% | 0.9 | 1.6 | 0.0001 mol/L | 0.1 mol/L | 0.1 mol/L | 1.2 | 33.3% | 18.2% | 18.9% | Activity [13]: inactive
CC(C)(C)CC(=O)O[C@H]1C[C@@]2(C)CC[C@H]1C(C)(C)O2 (racemic) [3-exo-t-butylacetoxy-1,8-cineole] | 72.5% | 0.1 mol/L | inactive | inactive | 1.1 | 0.7 | 0.5 | 31.4% | 90.9% | 0.3 | 0.6 | 0.001 mol/L | 0.1 mol/L | 0.01 mol/L | 0.3 | 97.8% | 44.8% | 64.9% | Activity [21]: inactive; Activity [22]: inactive
CCCCCC(=O)O[C@@H]1C[C@@]2(C(C)C)CC[C@@]1(C)O2 (racemic) [2-Exo-hexoxy-1,4-cineole] |  |  |  |  |  |  |  |  |  |  |  |  |  |  |  |  |  |  | Activity [23]: inactive
CC12CCC(CC1)C(C)(C)O2 [EUCALYPTOL] |  |  |  |  |  |  |  |  |  |  |  |  |  |  |  |  |  |  | Activity [24]: 0.1 mol/L; Activity [25]: 0.1 mol/L; Activity [26]: 0.1 mol/L; Activity [27]: 0.1 mol/L; Activity [28]: 1 mol/L; Activity [29]: 1 mol/L; Activity [30]: 28.4%; Activity [31]: 30.2%; Activity [32]: 22.4%; Activity [33]: 34.1%; Activity [34]: 64.7%; Activity [35]: 37.1%
CC(C)[C@]12CC[C@@](C)(O1)[C@H](OC(=O)c1ccccc1)C2 (racemic) [2-exo-benzoxy-1,4-cineole] | 54.7% | inactive | 0.01 mol/L | 0.01 mol/L | 0.4 | 1 | 0.7 | 82.9% | 64% | 0.7 | 1.2 | 0.0001 mol/L | 0.1 mol/L | 0.0001 mol/L | 0.8 | 46.3% | 23.7% | 28% | Activity [36]: inactive
